Laboratory results published in ChEMBL document CHEMBL1142065, “In vitro and in vivo activities of a new cephalosporin, FR264205, against Pseudomonas aeruginosa” (2007).
In brackets after ≈: the same amount, converted by molar mass. Activity calls are given as the source filed them. The rule behind the calls is not given here.

Key:
Escherichia coli [1] = test: Antibacterial activity against Escherichia coli C600 expressing ESBL TEM5; type: functional
Procedure, shortened: (§1)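 MIC by agar dilution (CLSI M7-A7) on Mueller-Hinton agar with twofold serial drug dilutions; 10^4 CFU spotted per spot; aerobic incubation 18 to 20 h at 35°C; MIC read as lowest concentration preventing visible growth.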

Pseudomonas aeruginosa [2] = test: Antibacterial activity against Pseudomonas aeruginosa KG4001 producing MexEF-OprN efflux pump; type: functional
Procedure, shortened: (§2)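 Agar dilution MIC per NCCLS (CLSI) M7-A7 on Mueller-Hinton agar with twofold serial drug dilutions. Inoculum 10^4 CFU per spot, aerobic incubation 18 to 20 h at 35°C. MIC is the lowest concentration preventing visible growth.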

Pseudomonas aeruginosa [3] = test: Antibacterial activity against ceftazidime-resistant Pseudomonas aeruginosa; type: functional; procedure, shortened: as §2
Pseudomonas aeruginosa [4] = test: Antibacterial activity against Pseudomonas aeruginosa 93; type: functional; procedure, shortened: as §1
Pseudomonas aeruginosa [5] = test: Antibacterial activity against Pseudomonas aeruginosa KG2212 producing MexAB-OprM efflux pump; type: functional; procedure, shortened: as §2
Pseudomonas aeruginosa [6] = test: Antibacterial activity against Pseudomonas aeruginosa 22029 expressing metallo beta lactamase; type: functional; procedure, shortened: as §2
Escherichia coli [7] = test: Antibacterial activity against Escherichia coli C600 expressing ESBL SHV4; type: functional; procedure, shortened: as §1
Escherichia coli [8] = test: Antibacterial activity against Escherichia coli C600 expressing ESBL TEM3; type: functional; procedure, shortened: as §1
Pseudomonas aeruginosa [9] = test: Antibacterial activity against Pseudomonas aeruginosa KG4545 producing MexXY efflux pump; type: functional; procedure, shortened: as §2
Escherichia coli [10] = test: Antibacterial activity against Escherichia coli C600; type: functional; procedure, shortened: as §1
Pseudomonas aeruginosa [11] = test: Antibacterial activity against Pseudomonas aeruginosa PAO4069 expressing inducible AmpC; type: functional; procedure, shortened: as §2
Pseudomonas aeruginosa [12] = test: Efficacy against Pseudomonas aeruginosa 93 assessed as reduction in bacterial counts in mouse urinary tract infection model at 2 mg/kg; type: functional, organism-based; set-up: dose 2 mg/kg; details: Urine
Procedure, shortened: (§3)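 Female ICR mice (4 weeks) were denied water 1 day. Under pentobarbital anesthesia they received 4.32 log10 CFU of strain 93 via the […], which was then clamped 5 h. Dosed sc at 5 h post-challenge plus twice daily for 2 days. Bilateral kidney viable counts taken the day after last treatment; 6 mice/dose.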

Pseudomonas aeruginosa [13] = test: Antibacterial activity against Pseudomonas aeruginosa PAO1; type: functional; procedure, shortened: as §2
Pseudomonas aeruginosa [14] = test: Antibacterial activity against Pseudomonas aeruginosa; type: functional; procedure, shortened: as §2
Pseudomonas aeruginosa [15] = test: Antibacterial activity against Pseudomonas aeruginosa PAO1456 expressing constitutive AmpC; type: functional; procedure, shortened: as §2
Pseudomonas aeruginosa [16] = test: Efficacy against Pseudomonas aeruginosa 93 assessed as reduction in bacterial counts in mouse burn wound infection model at 10 mg/kg; type: functional, organism-based; set-up: dose 10 mg/kg
Procedure, shortened: (§4)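 Male ICR mice (4 weeks), anesthetized with pentobarbital, received an ethanol flame burn on the shaved back (0.1 ml flaming ethanol applied twice). The wound was inoculated with 4.60 log10 CFU of strain 93. Dosed iv twice daily for 3 days from 3 h post-infection. Lesion viable counts (CFU/g) taken the day after last dose versus untreated controls; 6 mice/dose.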

Escherichia coli [17] = test: Antibacterial activity against Escherichia coli C600 expressing OXA1; type: functional; procedure, shortened: as §1
Escherichia coli [18] = test: Antibacterial activity against Escherichia coli C600 expressing ESBL SHV3; type: functional; procedure, shortened: as §1
Pseudomonas aeruginosa [19] = test: Antibacterial activity against Pseudomonas aeruginosa PAO4222; type: functional; procedure, shortened: as §2
Escherichia coli [20] = test: Antibacterial activity against Escherichia coli C600 expressing ESBL TEM4; type: functional; procedure, shortened: as §1
Escherichia coli [21] = test: Antibacterial activity against Escherichia coli C600 expressing ESBL TEM9; type: functional; procedure, shortened: as §1
Escherichia coli [22] = test: Antibacterial activity against Escherichia coli C600 expressing ESBL TEM6; type: functional; procedure, shortened: as §1
Escherichia coli [23] = test: Antibacterial activity against Escherichia coli C600 expressing ESBL CTX-M3; type: functional; procedure, shortened: as §1
Escherichia coli [24] = test: Antibacterial activity against Escherichia coli C600 expressing TEM1; type: functional; procedure, shortened: as §1
Escherichia coli [25] = test: Antibacterial activity against Escherichia coli C600 expressing ESBL TEM8; type: functional; procedure, shortened: as §1
Pseudomonas aeruginosa [26] = test: Efficacy against Pseudomonas aeruginosa 93 assessed as reduction in bacterial counts in mouse burn wound infection model at 50 mg/kg, relative to control; type: functional, organism-based; set-up: dose 50 mg/kg; procedure, shortened: as §4
Pseudomonas aeruginosa [27] = test: Antibacterial activity against Pseudomonas aeruginosa PAO1 after 5 serial passages; type: functional
Procedure, shortened: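 PAO1 passaged daily for five consecutive days in fresh Mueller-Hinton broth with twofold drug dilution series. Each next inoculum came from the tube at one-fourth the MIC. MIC change was followed across passages.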

Escherichia coli [28] = test: Antibacterial activity against Escherichia coli C600 expressing ESBL OXA2; type: functional; procedure, shortened: as §1
Pseudomonas aeruginosa [29] = test: Antibacterial activity against imipenem-resistant Pseudomonas aeruginosa; type: functional; procedure, shortened: as §2
Escherichia coli [30] = test: Antibacterial activity against Escherichia coli C600 expressing ESBL TEM7; type: functional; procedure, shortened: as §1
Escherichia coli [31] = test: Antibacterial activity against Escherichia coli C600 expressing ESBL CTX-M18; type: functional; procedure, shortened: as §1
Pseudomonas aeruginosa [32] = test: Antibacterial activity against Pseudomonas aeruginosa KG3056 producing MexCD-OprJ efflux pump; type: functional; procedure, shortened: as §2
Escherichia coli [33] = test: Antibacterial activity against Escherichia coli C600 expressing TEM2; type: functional; procedure, shortened: as §1
Pseudomonas aeruginosa [34] = test: Antibacterial activity against ciprofloxacin-resistant Pseudomonas aeruginosa; type: functional; procedure, shortened: as §2
Pseudomonas aeruginosa [35] = test: Efficacy against Pseudomonas aeruginosa 93 assessed as reduction in bacterial counts in mouse urinary tract infection model at 0.5 mg/kg; type: functional, organism-based; set-up: dose 0.5 mg/kg; details: Urine; procedure, shortened: as §3
Escherichia coli [36] = test: Antibacterial activity against Escherichia coli C600 expressing ESBL SHV2; type: functional; procedure, shortened: as §1
Escherichia coli [37] = test: Antibacterial activity against Escherichia coli C600 expressing SHV1; type: functional; procedure, shortened: as §1
Pseudomonas aeruginosa [38] = test: Efficacy against Pseudomonas aeruginosa 93 pulmonary infection in mouse assessed as reduction in bacterial counts at 10 mg/kg, sc; type: functional, organism-based; set-up: dose 10 mg/kg
Procedure, shortened: (§5)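 Male ICR mice (4 weeks), made neutropenic with cyclophosphamide 200 mg/kg ip 4 days before infection. Under pentobarbital anesthesia (50 mg/kg iv) they were challenged intranasally with 3.30 log10 CFU of strain 93, grown on tryptic soy agar 35°C 20 h and suspended in saline. Dosed sc twice daily for 3 days from 3 h post-infection. Lung viable counts taken the day after last dose; 6 mice/dose.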

Pseudomonas aeruginosa [39] = test: Efficacy against Pseudomonas aeruginosa 93 pulmonary infection in mouse assessed as reduction in bacterial counts at 2 mg/kg, sc; type: functional, organism-based; set-up: dose 2 mg/kg; procedure, shortened: as §5
Pseudomonas aeruginosa [40] = test: Antibacterial activity against Pseudomonas aeruginosa FP1380 expressing constitutive AmpC; type: functional; procedure, shortened: as §1

Q: Which MIC (Escherichia coli [1]) does the source give for `Cn1c(N)c(NC(=O)NCCN)c[n+]1CC1=C(C(=O)O)N2C(=O)[C@@H](NC(=O)/C(=N\OC(C)(C)C(=O)[O-])c3nsc(N)n3)[C@H]2SC1` [CEFTOLOZANE] here?
A: 32 µg/mL (≈ 48 µM)

Q: What about the MIC (Pseudomonas aeruginosa [2]) of the same compound?
A: 0.5 µg/mL (≈ 0.75 µM)

Q: And the MIC50 (Pseudomonas aeruginosa [3])?
A: 2 µg/mL (≈ 3 µM)

Q: What about the MIC90 (Pseudomonas aeruginosa [3]) of the same compound?
A: 4 µg/mL (≈ 6 µM)

Q: And the MIC (Pseudomonas aeruginosa [4])?
A: 0.25 µg/mL (≈ 0.375 µM)

Q: What about the MIC (Pseudomonas aeruginosa [5]) of the same compound?
A: 0.5 µg/mL (≈ 0.75 µM)

Q: What about the MIC (Pseudomonas aeruginosa [6]) of the same compound?
A: > 128 µg/mL

Q: What about the MIC (Escherichia coli [7]) of the same compound?
A: 16 µg/mL (≈ 24 µM)

Q: What about the MIC (Escherichia coli [8]) of the same compound?
A: 1 µg/mL (≈ 1.5 µM)

Q: What about the MIC (Pseudomonas aeruginosa [9]) of the same compound?
A: 0.5 µg/mL (≈ 0.75 µM)

Q: What about the MIC (Escherichia coli [10]) of the same compound?
A: 0.25 µg/mL (≈ 0.375 µM)

Q: And the MIC (Pseudomonas aeruginosa [11])?
A: 0.5 µg/mL (≈ 0.75 µM)

Q: What about the Activity (Pseudomonas aeruginosa [12]) of the same compound?
A: Active

Q: What about the MIC (Pseudomonas aeruginosa [13]) of the same compound?
A: 0.5 µg/mL (≈ 0.75 µM)

Q: What about the MIC50 (Pseudomonas aeruginosa [14]) of the same compound?
A: 0.5 µg/mL (≈ 0.75 µM)

Q: And the MIC90 (Pseudomonas aeruginosa [14])?
A: 1 µg/mL (≈ 1.5 µM)

Q: What about the MIC (Pseudomonas aeruginosa [15]) of the same compound?
A: 1 µg/mL (≈ 1.5 µM)

Q: And the Activity (Pseudomonas aeruginosa [16])?
A: Active

Q: What about the MIC (Escherichia coli [17]) of the same compound?
A: 0.5 µg/mL (≈ 0.75 µM)

Q: What about the MIC (Escherichia coli [18]) of the same compound?
A: 32 µg/mL (≈ 48 µM)

Q: What about the MIC (Pseudomonas aeruginosa [19]) of the same compound?
A: 0.5 µg/mL (≈ 0.75 µM)

Q: What about the MIC (Escherichia coli [20]) of the same compound?
A: 2 µg/mL (≈ 3 µM)

Q: What about the MIC (Escherichia coli [21]) of the same compound?
A: 32 µg/mL (≈ 48 µM)

Q: And the MIC (Escherichia coli [22])?
A: 32 µg/mL (≈ 48 µM)

Q: What about the MIC (Escherichia coli [23]) of the same compound?
A: 16 µg/mL (≈ 24 µM)

Q: And the MIC (Escherichia coli [24])?
A: 0.25 µg/mL (≈ 0.375 µM)

Q: What about the MIC (Escherichia coli [25]) of the same compound?
A: 16 µg/mL (≈ 24 µM)

Q: What about the Activity (Pseudomonas aeruginosa [26]) of the same compound?
A: Active

Q: What about the MIC (Pseudomonas aeruginosa [27]) of the same compound?
A: 2 µg/mL (≈ 3 µM)

Q: What about the MIC (Escherichia coli [28]) of the same compound?
A: 4 µg/mL (≈ 6 µM)

Q: What about the MIC (Pseudomonas aeruginosa [29]) of the same compound?
A: 0.5 µg/mL (≈ 0.75 µM)

Q: What about the MIC50 (Pseudomonas aeruginosa [29]) of the same compound?
A: 0.5 µg/mL (≈ 0.75 µM)

Q: And the MIC90 (Pseudomonas aeruginosa [29])?
A: 1 µg/mL (≈ 1.5 µM)

Q: And the MIC (Escherichia coli [30])?
A: 32 µg/mL (≈ 48 µM)

Q: And the MIC (Escherichia coli [31])?
A: 16 µg/mL (≈ 24 µM)

Q: What about the MIC (Pseudomonas aeruginosa [32]) of the same compound?
A: 0.25 µg/mL (≈ 0.375 µM)

Q: And the MIC (Escherichia coli [33])?
A: 0.5 µg/mL (≈ 0.75 µM)

Q: What about the MIC50 (Pseudomonas aeruginosa [34]) of the same compound?
A: 1 µg/mL (≈ 1.5 µM)

Q: What about the MIC90 (Pseudomonas aeruginosa [34]) of the same compound?
A: 2 µg/mL (≈ 3 µM)

Q: And the Activity (Pseudomonas aeruginosa [35])?
A: Active

Q: What about the MIC (Escherichia coli [36]) of the same compound?
A: 32 µg/mL (≈ 48 µM)

Q: What about the MIC (Escherichia coli [37]) of the same compound?
A: 0.5 µg/mL (≈ 0.75 µM)

Q: And the Activity (Pseudomonas aeruginosa [38])?
A: Active

Q: And the Activity (Pseudomonas aeruginosa [39])?
A: Active

Q: And the MIC (Pseudomonas aeruginosa [40])?
A: 4 µg/mL (≈ 6 µM)
